For assay [1], the system named is Caco-2. The assay is described as follows: Induction of apoptosis in human Caco-2 cells assessed as increase in active caspase 3 level. The format is functional, cell-based.
A short description of assay [2]: Cytostatic activity against human Colorectal epithelial cells isolated from patient with well-differentiated colonic adenocarcinoma cultured as organoids assessed as inhibition of cell growth at 0.1 ug/ml incubated for 48 hrs by CellTiter-Glo luminescence assay relative to control. Type of assay: functional. The essentials:
(§1)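 Primary colonic epithelial cells (3 control and 2 CRC patients) were expanded as organoids or spheroids in Matrigel with EGF/noggin/Wnt3a/R-spondin medium. Single cells were seeded at 2500/well and allowed 48 h to form colonoids, then exposed for 48 h at 0.01, 0.1 or 1 µg/mL, with 5FdU at 1 µg/mL as positive control. Viability was read by CellTiter-Glo luminescence versus DMSO or medium control.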

The target of assay [3] is T1, Protein kinase C zeta type (Homo sapiens) (UniProt Q05513).
T1 sequence (whole entry): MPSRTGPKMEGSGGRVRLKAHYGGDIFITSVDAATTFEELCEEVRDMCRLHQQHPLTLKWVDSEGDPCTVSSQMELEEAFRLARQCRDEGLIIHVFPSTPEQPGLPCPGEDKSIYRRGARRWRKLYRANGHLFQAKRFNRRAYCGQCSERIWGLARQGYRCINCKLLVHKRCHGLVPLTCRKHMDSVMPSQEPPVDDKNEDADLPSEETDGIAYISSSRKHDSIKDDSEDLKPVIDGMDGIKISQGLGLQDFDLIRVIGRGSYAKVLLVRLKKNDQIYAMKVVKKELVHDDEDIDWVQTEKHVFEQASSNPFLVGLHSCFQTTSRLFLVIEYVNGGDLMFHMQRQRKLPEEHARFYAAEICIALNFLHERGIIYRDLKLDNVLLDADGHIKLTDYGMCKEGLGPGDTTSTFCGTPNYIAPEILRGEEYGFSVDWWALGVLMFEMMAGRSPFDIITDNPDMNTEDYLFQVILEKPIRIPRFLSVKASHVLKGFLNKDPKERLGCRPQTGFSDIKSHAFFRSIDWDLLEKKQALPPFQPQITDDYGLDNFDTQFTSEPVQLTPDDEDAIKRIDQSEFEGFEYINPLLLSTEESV
Description: Activation of PKCzeta in human Caco-2 cells assessed as increase in colocalization of PKCzeta and actin in peripheral to cell aggregates at 1 ug/ml measured after 48 hrs by immunostaining analysis. Type of assay: cell-based. The settings on record: filed as activator, dose 1.0 µg/ml. In a few lines: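 Caco-2 cells were seeded at 40 000/well and treated for 48 h as in the viability assay. They were fixed in 3.7% PFA for 20 min and permeabilised in HBSS/0.5% Triton X100/1% BSA. Anti-PKCζ (1/50) or anti-PKCα (1/200) was applied overnight at 4°C, then Alexa 488 secondary for 45 min. Phalloidin and Hoechst counterstained the cells before confocal imaging; PKCα signal was quantified by immunofluorescence.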

Assay [4] addresses RAC-alpha serine/threonine-protein kinase (Homo sapiens) (UniProt P31749). The assay is described as follows: Inhibition of AKT in human Caco-2 cells assessed as reduction in phosphorylation at serine 473 residue at 1 ug/ml incubated for 48 hrs by Western blot analysis. The format is cell-based. The settings on record: dose 1.0 µg/ml. In a few lines: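 Caco-2 cells (0.25 × 10^6/well) were treated at 1 µg/mL for 48 h and lysed in pH 7.4 Tris/NaCl/Triton/EDTA buffer with protease and phosphatase inhibitors. 30 µg protein was run per lane on 4–15% gels and blotted for pSer9-GSK3β, total GSK3β, pSer473-Akt, total Akt and β-catenin, with actin as loading control. Detection was by ECL; n=2, t-test versus DMSO.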

In assay [5] the test system is Caco-2. Description: Induction of morphological changes in human Caco-2 cells assessed as cellular aggregation at 1 ug/ml preincubated for 15 mins with PKCalpha inhibitor, Go6976 followed by compound addition and measured after 48 hrs by immunostaining based confocal microscopic analysis. Type of assay: functional, cell-based. As to conditions: dose 1.0 µg/ml. The essentials: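 Caco-2 cells were given 0.2 µM Gö6976 for 15 min before compound at 1 µg/mL for 48 h. PKCα was immunostained, nuclei and cytoskeleton were labelled, and cells were imaged by confocal microscopy (20X objective) in duplicate from one experiment.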

Assay [6] concerns Colorectal epithelial cell. The assay is described as follows: Cytostatic activity against human Colorectal epithelial cells isolated from patient with well-differentiated colonic adenocarcinoma and undergone nine courses of chemotherapy cultured as organoids at 1 ug/ml incubated for 48 hrs by CellTiter-Glo luminescence assay. The format is functional, cell-based. The settings on record: dose 1.0 µg/ml. The essentials: as §1

Assay [7] has as its system Caco-2. The assay is described as follows: Cytotoxicity against human Caco-2 cells assessed as cell death. Type of assay: functional, cell-based.
In assay [8] the test system is Caco-2. The assay is described as follows: Effect on phosphorylated MEK at Ser217/221 level in human Caco-2 cells at 1 ug/ml measured after 48 hrs by Western blot analysis. Type of assay: functional, cell-based. As to conditions: dose 1.0 µg/ml. The essentials:
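Caco-2 cells (0.25 × 10^6/well) were treated at 1 µg/mL for 48 h, with or without 30 min pretreatment with 2.5 µM CRT0066854. Lysates (30 µg protein) were blotted for pSer217/221-MEK and total MEK, with actin as loading control. Detection was by ECL; n=2, t-test versus DMSO.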

Assay [9] has as its system Caco-2. The assay is described as follows: Cytostatic activity against human Caco-2 cells assessed as reduction in cell growth at 1 ug/ml preincubated for 15 mins with PD0325901 followed by compound addition and measured after 48 hrs by MTS assay. The format is functional, cell-based. As to conditions: dose 1.0 µg/ml. In a few lines:
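Caco-2 cells were pretreated with 0.5 µM PD0325901 for 15 min, then given compound at 1 µg/mL for 48 h. Viability was measured by MTS at 490 nm; n=3, t-test versus DMSO.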

The target in assay [10] is T1, Protein kinase C zeta type (Homo sapiens). The assay is described as follows: Activation of PKCzeta in human Caco-2 cells assessed as increase in phosphorylation at Thr410 residue at 1 ug/ml measured after 48 hrs by Western blot analysis. Type of assay: cell-based. As to conditions: filed as activator, dose 1.0 µg/ml. The essentials:
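Caco-2 cells (0.25 × 10^6/well) were pretreated or not with 2.5 µM CRT0066854 for 30 min, then treated at 1 µg/mL for 48 h. Lysis buffer was pH 7.4 Tris/NaCl/0.1% Triton/EDTA with protease and phosphatase inhibitors. 30 µg protein was run on 4–15% SDS-PAGE, blotted and probed overnight at 4°C for pThr410-PKCζ and total PKCζ, with HRP/ECL detection.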

Assay [11] relates to Caco-2. Description: Cytostatic activity against human Caco-2 cells assessed as inhibition of cell growth at 0.5 ug/ml incubated for 48 hrs by MTS assay relative to control. The format is functional. The essentials: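 Caco-2 cells were seeded at 40 000/well 48 h before dosing. Compound was diluted from a 10 mg/mL DMSO stock into medium (0.125, 0.5 or 1 µg/mL final; DMSO ≤0.01%) and added in triplicate for 48 h. Viability was read by MTS absorbance at 490 nm and expressed relative to the DMSO control.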

The subject of another assay is Zika virus. Description: Antiviral activity against ZIKV expressing GFP reporter gene measured 24 hrs post infection. Type of assay: functional, organism-based. In a few lines:
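Cells in 96-well plates were exposed to serial concentrations starting at 50 µg/mL and infected with GFP-reporter Zika virus at MOI 1. At 24 h post-infection, cells were fixed in 3.7% PFA and GFP-positive cells were counted by flow cytometry.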

Assay [12] deals with Protein kinase C delta type (Homo sapiens) (UniProt Q05655). Description: Inhibition of PKCdelta in human Caco-2 cells assessed as ratio of phosphorylated PKCdelta at Ser664 residue to total PKCdelta level at 1 ug/ml incubated for 48 hrs by Western blot analysis (reference value: 0.77). The format is cell-based. The settings on record: dose 1.0 µg/ml.
For assay [13] the target is unchanged. The assay is described as follows: Inhibition of PKCdelta in human Caco-2 cells assessed as reduction in protein phosphorylation at Ser664 residue at 1 ug/ml incubated for 48 hrs by Western blot analysis. Type of assay: cell-based. The settings on record: dose 1.0 µg/ml.

Calls of active or inactive are those of the source. No cut-off for these calls is given here.

Chain of Protein kinase C delta type (Homo sapiens) (Q05655 whole entry, looked up): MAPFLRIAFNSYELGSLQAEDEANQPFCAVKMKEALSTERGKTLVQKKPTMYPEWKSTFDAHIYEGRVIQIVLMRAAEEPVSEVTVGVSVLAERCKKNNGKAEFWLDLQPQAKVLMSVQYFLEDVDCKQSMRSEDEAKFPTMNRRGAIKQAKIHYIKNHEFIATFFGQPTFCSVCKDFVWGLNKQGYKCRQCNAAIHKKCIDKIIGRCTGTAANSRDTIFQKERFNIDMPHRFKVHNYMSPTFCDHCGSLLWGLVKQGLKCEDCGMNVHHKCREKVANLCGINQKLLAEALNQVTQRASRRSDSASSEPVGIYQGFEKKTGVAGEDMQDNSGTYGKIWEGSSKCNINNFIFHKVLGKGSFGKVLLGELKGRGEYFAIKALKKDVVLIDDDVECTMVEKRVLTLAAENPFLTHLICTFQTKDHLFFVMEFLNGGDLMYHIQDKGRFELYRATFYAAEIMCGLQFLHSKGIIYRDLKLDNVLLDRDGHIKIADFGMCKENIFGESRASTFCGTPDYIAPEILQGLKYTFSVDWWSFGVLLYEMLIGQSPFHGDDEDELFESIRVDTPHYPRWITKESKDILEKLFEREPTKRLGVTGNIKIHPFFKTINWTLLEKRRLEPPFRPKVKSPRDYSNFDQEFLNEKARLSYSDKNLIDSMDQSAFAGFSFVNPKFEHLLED
Chain of RAC-alpha serine/threonine-protein kinase (Homo sapiens) (P31749 whole entry): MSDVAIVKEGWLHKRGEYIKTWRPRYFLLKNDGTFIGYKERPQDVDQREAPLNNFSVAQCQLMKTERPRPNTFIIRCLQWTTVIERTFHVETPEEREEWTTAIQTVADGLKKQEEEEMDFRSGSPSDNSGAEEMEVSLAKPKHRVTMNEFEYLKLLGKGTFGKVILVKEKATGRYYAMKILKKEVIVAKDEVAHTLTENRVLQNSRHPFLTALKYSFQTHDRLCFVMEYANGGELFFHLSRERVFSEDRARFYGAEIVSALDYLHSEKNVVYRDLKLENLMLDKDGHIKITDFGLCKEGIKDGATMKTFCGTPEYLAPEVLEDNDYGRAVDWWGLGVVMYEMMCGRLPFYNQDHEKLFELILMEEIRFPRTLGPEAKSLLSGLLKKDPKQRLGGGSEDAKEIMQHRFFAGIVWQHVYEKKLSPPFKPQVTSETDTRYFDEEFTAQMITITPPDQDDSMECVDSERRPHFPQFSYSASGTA

Turning to `C=C(C)[C@]12C[C@@H](C)[C@@]34O[C@](/C=C/[C@@H]5O[C@H]5CCCCCCCCC)(O[C@@H]1[C@@H]3[C@@H]1O[C@]1(CO)[C@@H](O)[C@]1(O)C(=O)C(C)=C[C@H]14)O2`, the outcome in the assay on Caco-2 [1], in the assay with Caco-2 [7] and with Caco-2 [8] was inactive. The inhibition at 0.1 µg/mL in assay [2] is 40%. In addition, the result (in [3]; with Caco-2 [5]; in assay [6]) was Active. Besides, the inhibition entry in [4] is “Active”.

Turning to `C=C(C)[C@]12C[C@@H](C)[C@@]34O[C@](/C=C/C=C/CCCCCCCCC)(O[C@@H]1[C@@H]3[C@@H]1O[C@]1(CO)[C@@H](O)[C@]1(O)C(=O)C(C)=C[C@H]14)O2`, the result with Caco-2 [1], in the assay with Caco-2 [9], in the assay with Caco-2 [7] and in the assay on Caco-2 [8] was inactive. Besides, in assay [2], the inhibition at 0.1 µg/mL stood at 40%. The result (in assay [10]; in the assay with Caco-2 [5]; in [6]) was Active. For the same compound, in the assay on Caco-2 [11], the inhibition at 0.5 µg/mL is 20%. This compound also had an IC50 in the assay with Zika virus of over 50 µM. For the same compound, the inhibition entry in [4] and in [13] was “Active” in each case. Besides, the Ratio in assay [12] stood at 0.73.
